Experimental data: ChEMBL document CHEMBL1125570 (J Med Chem, 1992)

Tests used:
[1] = biological target: T1, Serotonin 2 (5-HT2) receptor (Rattus norvegicus, UniProt P30994+P08909+P14842); experiment: Inhibitory constant against 5-hydroxytryptamine 2 receptor; assay type: protein assay
Procedure, shortened: (§1)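 Male Sprague-Dawley rat (200–250 g) frontal cortex membranes in 50 mM Tris·HCl/0.5 mM EDTA/10 mM MgCl2, pH 7.4, plus 0.1% ascorbate and 10⁻⁵ M pargyline. […] Nonspecific binding defined by 1.0 μM cinanserin. Run in triplicate, 15 min at 37 °C, then filtration. Ki = IC50/(1 + D*/KD*).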

[2] = biological target: T2, Serotonin 2 (5-HT2) receptor (Rattus norvegicus) (UniProt P30994+P08909+P14842); experiment: Selectivity ratio for 5-HT1C compared to 5-HT2 receptors.; assay type: protein assay
Procedure, shortened: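 Ratio of 5-HT1C Ki over 5-HT2 Ki. Both come from rat frontal cortex competition assays run in triplicate for 15 min at 37 °C. The 5-HT1C assay used 1 nM [3H]mesulergine with 100 nM spiperone present. […] Ki values were derived from IC50 by Cheng–Prusoff.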

[3] = biological target: T3, 5-hydroxytryptamine receptor 2C (Rattus norvegicus, UniProt P08909); experiment: Binding affinity against 5-hydroxytryptamine 1C receptor in rat using [3H]mesulergine as radioligand
T3 sequence (P08909 whole entry): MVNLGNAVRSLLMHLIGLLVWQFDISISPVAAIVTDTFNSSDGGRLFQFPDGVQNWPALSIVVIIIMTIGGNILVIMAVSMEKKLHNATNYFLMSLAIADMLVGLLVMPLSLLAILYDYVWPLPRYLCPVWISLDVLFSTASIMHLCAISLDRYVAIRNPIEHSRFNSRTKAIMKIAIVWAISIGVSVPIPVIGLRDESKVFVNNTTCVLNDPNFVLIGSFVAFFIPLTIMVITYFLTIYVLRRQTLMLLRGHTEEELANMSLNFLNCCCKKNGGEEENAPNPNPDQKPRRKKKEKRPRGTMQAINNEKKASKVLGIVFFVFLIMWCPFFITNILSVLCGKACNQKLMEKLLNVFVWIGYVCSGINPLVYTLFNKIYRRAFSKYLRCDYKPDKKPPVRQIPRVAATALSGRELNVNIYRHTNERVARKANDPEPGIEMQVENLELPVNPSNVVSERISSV
Procedure, shortened: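 Rat frontal cortex homogenate (male Sprague-Dawley, 200–250 g), washed in 50 mM Tris·HCl, 0.5 mM EDTA, 10 mM MgCl2, pH 7.4, with 0.1% ascorbate and 10⁻⁵ M pargyline. 10 mg wet tissue, 1 nM [3H]mesulergine, 100 nM spiperone to block 5-HT2 sites, nonspecific binding with 1.0 μM mianserin. Incubated 15 min at 37 °C, triplicates, filtration. Ki from IC50 via Cheng–Prusoff.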

[4] = biological target: Serotonin 2 (5-HT2) receptor (Rattus norvegicus, UniProt P14842); experiment: Binding affinity against 5-hydroxytryptamine 2 receptor in rat using [3H]ketanserin as radioligand
Procedure, shortened: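 Male Sprague-Dawley rat (200–250 g) frontal cortex membranes in 50 mM Tris·HCl/0.5 mM EDTA/10 mM MgCl2, pH 7.4, plus 0.1% ascorbate and 10⁻⁵ M pargyline. Nonspecific binding defined by 1.0 μM cinanserin. Run in triplicate, 15 min at 37 °C, then filtration. Ki = IC50/(1 + D*/KD*).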

[5] = biological target: T1, Serotonin 2 (5-HT2) receptor; experiment: Inhibitory activity against 5-hydroxytryptamine 2 receptor; assay type: protein assay; procedure, shortened: as §1
[6] = biological target: T1, Serotonin 2 (5-HT2) receptor; experiment: Binding affinity against 5-Hydroxy tryptamine 2 (5-hydroxytryptamine 2)receptor; assay type: protein assay
[7] = biological target: T3, 5-hydroxytryptamine receptor 2C; experiment: Binding affinity against 5-hydroxytryptamine 1C receptor
[8] = biological target: T2, Serotonin 2 (5-HT2) receptor (Rattus norvegicus); experiment: Selectivity for 5-HT1C and 5-HT2 receptors, ratio of Ki; assay type: protein assay
Procedure, shortened: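 Both come from rat frontal cortex competition assays run in triplicate for 15 min at 37 °C. The 5-HT1C assay used 1 nM [3H]mesulergine with 100 nM spiperone present. Ki values were derived from IC50 by Cheng–Prusoff.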

T2 sequence (P14842 whole entry, looked up, one chain of several): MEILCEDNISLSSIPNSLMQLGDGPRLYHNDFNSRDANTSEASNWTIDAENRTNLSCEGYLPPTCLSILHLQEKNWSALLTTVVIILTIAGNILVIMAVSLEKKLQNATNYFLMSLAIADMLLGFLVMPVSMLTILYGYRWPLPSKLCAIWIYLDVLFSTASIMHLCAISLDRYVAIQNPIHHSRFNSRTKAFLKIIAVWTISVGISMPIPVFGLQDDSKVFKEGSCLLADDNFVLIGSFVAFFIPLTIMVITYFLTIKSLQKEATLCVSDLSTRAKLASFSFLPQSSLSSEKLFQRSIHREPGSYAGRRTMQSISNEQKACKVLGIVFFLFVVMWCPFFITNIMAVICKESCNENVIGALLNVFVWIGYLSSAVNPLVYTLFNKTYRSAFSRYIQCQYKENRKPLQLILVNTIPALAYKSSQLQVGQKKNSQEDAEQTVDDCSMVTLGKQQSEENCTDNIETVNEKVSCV
T2 sequence (P30994 whole entry, looked up, one chain of several): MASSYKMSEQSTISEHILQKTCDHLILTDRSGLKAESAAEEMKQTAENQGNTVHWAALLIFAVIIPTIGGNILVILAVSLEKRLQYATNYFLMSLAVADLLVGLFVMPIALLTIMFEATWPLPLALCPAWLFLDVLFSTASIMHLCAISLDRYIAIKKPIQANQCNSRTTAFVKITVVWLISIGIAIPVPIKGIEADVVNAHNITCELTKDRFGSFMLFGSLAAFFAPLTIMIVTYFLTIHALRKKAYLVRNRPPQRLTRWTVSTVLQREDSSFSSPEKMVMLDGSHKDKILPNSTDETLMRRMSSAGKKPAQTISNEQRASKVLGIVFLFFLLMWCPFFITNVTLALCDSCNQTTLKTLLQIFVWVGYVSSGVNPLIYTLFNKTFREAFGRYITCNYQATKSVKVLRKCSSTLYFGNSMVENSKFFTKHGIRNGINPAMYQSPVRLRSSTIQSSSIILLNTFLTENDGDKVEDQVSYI

SMILES | Ratio [2] | Ki [3] | Ki [4] | also measured
OC(c1ccccc1)C1CCN(CCc2ccccc2)CC1 (configuration not stated) [GLEMANSERIN] | – | – | – | Ki [1]: 12.5 nM
O=C(NCCN1CCC(C(=O)c2ccc(F)cc2)CC1)Nc1ccccc1.O=C(O)C(=O)O | 50 | 200 nM | 4.3 nM | –
CN(C)CCn1c(=O)[nH]c2ccccc2c1=O | – | > 10000 nM | > 10000 nM | –
CN1CCN(C(=O)c2ccccc2)CC1 | – | > 10000 nM | > 10000 nM | –
O=C(NCCN1CCC(C(=O)c2ccc(F)cc2)CC1)c1ccccc1.O=C(O)C(=O)O | 100 | 1610 nM | 16 nM | –
OC(c1ccccc1)C1CCN(CCc2ccc(F)cc2)CC1 (configuration not stated) | – | – | – | IC50 [5]: 0.9 nM
CN1CCN(C2CC(c3ccc(F)cc3)c3ccccc32)CC1 (single isomer, unassigned; (+)) | – | – | – | IC50 [5]: 4.9 nM
O=C(O)C(=O)O.O=C(c1ccc(F)cc1)C1CCN(CCc2ccccc2)CC1 | 15 | 145 nM | 8.5 nM | –
CN1CCN(Cc2ccc(F)cc2)CC1.Cl.Cl | – | > 10000 nM | > 10000 nM | –
O=C(O)C(=O)O.O=c1[nH]c2ccccc2c(=O)n1CCN1CCC(Cc2ccc(F)cc2)CC1 | 17 | 200 nM | 12 nM | –
O=C(O)C(=O)O.O=C(c1ccc(F)cc1)C1CCN(CCCCc2ccccc2)CC1 | 120 | 620 nM | 5.3 nM | –
O=C(O)C(=O)O.O=C(c1ccc(F)cc1)C1CCN(CCCCCc2ccccc2)CC1 | 40 | 420 nM | 10 nM | –
CCN1CCC(C(O)c2ccc(F)cc2)CC1.O=C(O)/C=C\C(=O)O (configuration not stated) | – | > 10000 nM | > 10000 nM | –
c1ccc(CN2CCNCC2)cc1 | – | > 10000 nM | > 10000 nM | –
c1ccc(CC2CCNCC2)cc1 | – | – | – | Ki [6]: > 10000 nM; Ki [7]: > 10000 nM
CN1CCC(C(=O)c2ccc(F)cc2)CC1 | 12 | 1510 nM | 125 nM | –
CN1CCC(Cc2ccccc2)CC1.Cl | – | – | – | Ki [6]: 3870 nM; Ki ratio [8]: > 2; Ki [7]: > 10000 nM
O=C(O)C(=O)O.O=C(c1ccc(F)cc1)C1CCN(CCCc2ccccc2)CC1 | 60 | 940 nM | 16 nM | –

SMILES | Ratio [2] | Ki [3] | Ki [4] | also measured
O=C(O)/C=C\C(=O)O.O=c1[nH]c2ccccc2c(=O)n1CCN1CCC(Cc2ccccc2)CC1 | 30 | 970 nM | 32 nM | –
O=C(c1ccc(F)cc1)C1CCNCC1 | 2 | 1100 nM | 430 nM | –
O=C(O)C(=O)O.O=c1[nH]c2ccccc2c(=O)n1CCN1CCC(C(O)c2ccccc2)CC1 (configuration not stated) | > 15 | > 10000 nM | 655 nM | –
Cl.O=c1[nH]c2ccccc2c(=O)n1CCN1CCCCC1 | – | > 10000 nM | > 10000 nM | –
O=C1NCCN1CCN1CCN(C2CC(c3ccc(F)cc3)c3ccccc32)CC1 (configuration not stated) | – | – | – | IC50 [5]: 3.4 nM
CCN1CCC(C(=O)c2ccc(F)cc2)CC1 | 12 | 3160 nM | 260 nM | –
O=C(c1ccc(F)cc1)C1CCN(CCn2c(=O)[nH]c3ccccc3c2=O)CC1 [KETANSERIN] | – | 50 nM | – | –
O=C(c1ccccc1)C1CCNCC1 | > 3 | > 10000 nM | 3320 nM | –
O=C(O)/C=C\C(=O)O.O=c1[nH]c2ccccc2c(=O)n1CCNCCCCc1ccccc1 | > 50 | > 10000 nM | 180 nM | –
O=C(O)/C=C\C(=O)O.O=C(c1ccccc1)C1CCN(CCn2c(=O)[nH]c3ccccc3c2=O)CC1 | 115 | 760 nM | 6.5 nM | –
Cl.O=C(CCCN1CCC(C(=O)c2ccc(F)cc2)CC1)c1ccccc1 | 50 | 350 nM | 6.5 nM | –
CN1CCN(CCn2c(=O)[nH]c3ccccc3c2=O)CC1.Cl.Cl | – | > 10000 nM | > 10000 nM | –
O=C(c1ccccc1)N1CCNCC1 | – | > 10000 nM | > 10000 nM | –
CN(CCCc1ccccc1)CCn1c(=O)[nH]c2ccccc2c1=O.O=C(O)C(=O)O | 2 | 1390 nM | 640 nM | –
O=C(O)C(=O)O.O=C(c1ccc(F)cc1)C1CCN(Cc2ccccc2)CC1 | 120 | 3000 nM | 25 nM | –
O=C(O)/C=C\C(=O)O.O=c1[nH]c2ccccc2c(=O)n1CCNCCCc1ccccc1 | > 10 | > 10000 nM | 660 nM | –
Cl.NCCn1c(=O)[nH]c2ccccc2c1=O | – | > 10000 nM | > 10000 nM | –
CN1CCN(C(=O)c2ccc(F)cc2)CC1 | – | > 10000 nM | > 10000 nM | –
